The subject of data set [1] is Caco-2 cells. Kind of data set: Caco-2 permeability assay. To be noted: Caco-2 Transwell, apical to basolateral, RP-HPLC. In kind it is in vitro ADME, human. In outline: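 Caco-2 cells seeded at 1 × 10^5 cells/well on 0.4 µm Transwell membranes and grown to a monolayer checked by TEER. Medium replaced with HBSS before dosing.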
In general terms: Passage across Caco-2 layers is used to estimate intestinal permeability.

The target in data set [2] is pepsin from porcine stomach mucosa (Sus scrofa, UniProt P00791). Nature of the data set: Stability test in simulated gastric fluid. In kind it is in vitro ADME. The note with it: 37°C; for Degradation in simulated gastric fluid with pepsin: up to 120 min. In outline:
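Simulated gastric fluid: 200 mg NaCl and 64 mg porcine pepsin in 100 mL water plus 0.7 mL HCl, pH 1.2. Peptide (10 mg/mL in 0.1 M ammonium bicarbonate, 0.1 mL) mixed with 0.9 mL SGF at 37°C. Sampled at 0, 5, 15, 30, 60 and 120 min; quenched with 0.2 M NaOH; analysed by RP-HPLC. PEG 200, 400, 1000 or 4000 tested at 0%, 20% and 40% in SGF.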

Sequence of pepsin from porcine stomach mucosa (P00791 60-385): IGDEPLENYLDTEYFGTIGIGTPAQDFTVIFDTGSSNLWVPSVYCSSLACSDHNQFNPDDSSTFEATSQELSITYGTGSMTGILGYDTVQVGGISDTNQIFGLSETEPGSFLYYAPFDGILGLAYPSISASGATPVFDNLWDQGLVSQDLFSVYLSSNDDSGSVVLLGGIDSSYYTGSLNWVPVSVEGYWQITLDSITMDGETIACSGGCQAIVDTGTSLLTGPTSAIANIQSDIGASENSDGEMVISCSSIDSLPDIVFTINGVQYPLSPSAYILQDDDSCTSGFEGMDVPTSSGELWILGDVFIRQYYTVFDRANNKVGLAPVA

In the case of `CCCCCCCCCCCCCCCC(=O)N[C@@H](CCC(=O)NCCCC[C@H](NC(=O)[C@H](C)NC(=O)[C@H](C)NC(=O)[C@H](CCC(N)=O)NC(=O)CNC(=O)[C@H](CCC(=O)O)NC(=O)[C@H](CC(C)C)NC(=O)[C@H](Cc1ccc(O)cc1)NC(=O)[C@H](CO)NC(=O)[C@H](CO)NC(=O)[C@@H](NC(=O)[C@H](CC(=O)O)NC(=O)[C@H](CO)NC(=O)[C@@H](NC(=O)[C@H](Cc1ccccc1)NC(=O)[C@@H](NC(=O)CNC(=O)[C@H](CCC(=O)O)NC(=O)[C@H](C)NC(=O)[C@@H](N)Cc1cnc[nH]1)[C@@H](C)O)[C@@H](C)O)C(C)C)C(=O)N[C@@H](CCC(=O)O)C(=O)N[C@@H](Cc1ccccc1)C(=O)N[C@H](C(=O)N[C@@H](C)C(=O)N[C@@H](Cc1c[nH]c2ccccc12)C(=O)N[C@@H](CC(C)C)C(=O)N[C@H](C(=O)N[C@@H](CCCNC(=N)N)C(=O)NCC(=O)N[C@@H](CCCNC(=N)N)C(=O)NCC(=O)O)C(C)C)[C@@H](C)CC)C(=O)O` [LG, liraglutide], the “LG at the basolateral side after 2 h treatment” value in data set [1] was “undetected”. Moreover, the “Degradation in simulated gastric fluid with pepsin” value in data set [2] (SGF pH 1.2 with pepsin) is recorded as “rapid degradation”; in data set [2] (SGF pH 1.2 with pepsin, listed as free LG), “fully degraded”. Further, the “Degradation in simulated gastric fluid in the absence of pepsin” value in data set [2] (SGF pH 1.2 without pepsin) was “degradation was not observed”. Besides, the “Time to entire degradation in simulated gastric fluid, LG with PEG 1000” value in data set [2] (formulation containing PEG 1000, SGF pH 1.2 with pepsin) is reported as at most 60 min. For the same compound, in data set [2] (formulation containing PEG 4000, SGF pH 1.2 with pepsin), the “Time to entire degradation in simulated gastric fluid, LG with PEG 4000” value is at most 60 min.

The values are drawn from PMC10968941 (International Journal of Nanomedicine, 2024).
